# Results published in article PMC10840808 (Molecular cancer therapeutics, 2024).
# Ends that are not written are not given here.
# Key:
# FAK = FAK (Homo sapiens, UniProt Q05397); test: Surface plasmon resonance; type: binding
# How it was run: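 Biacore S200 at 25°C, with running buffer 1% DMSO/1x PBS-P+ (filtered, degassed) at 30 μL/min. FAK at 20 μg/mL in 10 mM sodium acetate pH 5.0 was amine-coupled to a CM5 chip, targeting 5000 RU, with unmodified flow cell 1 as reference. Peptide analyte: ≥5 concentrations (100 nM–100 μM) plus a repeat and a blank, multi-cycle. Association 180 s, dissociation 600 s. Regeneration with 10 mM glycine pH 2.5 for 30 s. KD from 1:1 Langmuir fit.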
# NANOG = NANOG (Homo sapiens, UniProt Q9H9S0); test: Surface plasmon resonance; type: binding
# Chain of NANOG (Q9H9S0 whole entry): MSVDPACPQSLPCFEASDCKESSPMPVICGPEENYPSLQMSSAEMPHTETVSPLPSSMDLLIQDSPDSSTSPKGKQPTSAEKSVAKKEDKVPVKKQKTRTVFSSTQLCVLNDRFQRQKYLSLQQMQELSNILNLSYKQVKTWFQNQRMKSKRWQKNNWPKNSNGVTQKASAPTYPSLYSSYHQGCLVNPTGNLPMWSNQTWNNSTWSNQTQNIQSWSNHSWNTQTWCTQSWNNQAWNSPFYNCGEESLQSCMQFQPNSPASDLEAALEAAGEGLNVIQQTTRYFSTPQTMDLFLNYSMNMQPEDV
# How it was run: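 Purified active NANOG at 50 μg/mL in 10 mM sodium acetate pH 4.5 was amine-coupled (EDC/NHS, ethanolamine block) to a CM5 chip, targeting 5000 RU, with an unmodified reference cell. Runs used Biacore S200 at 25°C, 1% DMSO/1x PBS-P+ at 30 μL/min. Peptide series: ≥5 concentrations, 100 nM–100 μM, plus repeat and zero. Association 180 s, dissociation 600 s, glycine pH 2.5 regeneration. KD by 1:1 Langmuir kinetics.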
# HCC70 cells [1] = test: qPCR gene expression; type: cell-based; details: HCC70, 10 μM, 7 day treatment, compared to aScr-pep
# How it was run: (§1)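 Cells were treated for 7 days with test peptide, cytosolic-tail peptide alone, scrambled peptide or vehicle, then analysed by real-time qPCR for NANOG-regulated and keratin genes. CT values were normalized to GAPDH, and dissociation curves checked primer fidelity. n=3 independent experiments, each in technical triplicate; one-way ANOVA.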
# MDA-MB-231 = test: Tumorsphere-initiation frequency, extreme limiting-dilution assay; type: cell-based; details: MDA-MB-231, ELDA, compared to aScr-pep
# How it was run: (§2)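 Cells were treated with vehicle, Antp alone, Antp-tagged scrambled peptide or test peptide. They were plated in duplicate rows at serial dilutions of 1–20 cells/well, one 96-well plate per condition. Medium was serum-free DMEM with 20 ng/ml bFGF, 10 ng/ml EGF, 2% B27 and 10 μg/ml insulin. After 2 weeks, wells were scored sphere-positive or negative by phase-contrast microscopy. Stem-cell frequency was computed by extreme limiting dilution analysis.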
# MDA-MB-231 cells [2] = test: CellTiter-Glo proliferation; type: cell-based; details: MDA-MB-231, increasing concentrations, 72 h
# How it was run: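 MDA-MB-231 cells, grown in DMEM with 1 mM sodium pyruvate and 10% heat-inactivated FCS at 37°C and 5% CO₂, were seeded at 1,000 cells/well. They were exposed for 72 h to Antp peptide alone, test peptide or vehicle (1% DMSO in PBS). Cells were lysed with CellTiter-Glo at day 0 and at 72 h, shaken 10 min in the dark, and luminescence was read. Fold change = 72 h value / day 0 value per group.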
# [3] = system: MDA-MB-231 luciferase-expressing tumors; type: in vivo, NSG mice; details: endpoint tumors
# How it was run: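 MDA-MB-231 cells were made luciferase-expressing by lentivirus and puromycin-selected. 1×10⁶ cells went into the right subcutaneous flank of 6-week-old female NSG mice. At palpability, mice were randomized to 50 μl intratumoral 0.1 mM peptide or vehicle (1% DMSO) every other day for 20 days. Weekly IVIS: D-luciferin 150 mg/kg IP under isoflurane, total flux. Excised tumors were fixed 3 days in 4% PFA, then sectioned and stained (H&E: 7–8 mice/group; IF: 3–4 mice/group, 3 images/mouse). One-way ANOVA.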
# MDA-MB-231 cells [4] = test: qPCR gene expression; type: cell-based; details: for expression of NANOG target genes (FABP5, POSTN, NRP2, PIN1, TAGLN) / expression of epithelial cell markers cytokeratin 18 and 19 (KRT18 and KRT19): MDA-MB-231, 7 days of treatment, n=3; for expression of NANOG target genes (FABP5, POSTN, NRP2, PIN1, TAGLN): compared to vehicle or aScr-pep
# How it was run: as §1
# MCF7 = test: Tumorsphere-initiation frequency, extreme limiting-dilution assay; type: cell-based; details: MCF7 luminal breast cancer cell line, ELDA, aScr-pep vs aCx26-pep
# How it was run: as §2
# HCC70 = test: as above; type: cell-based; details: HCC70, ELDA, compared to aScr-pep
# How it was run: as §2
# HCC70 cells [5] = test: Subcellular fractionation and immunoblotting for FAK and NANOG; type: cell-based; details: HCC70, 10 μM, 48 h, immunoblot
# How it was run: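 15×10⁶ HCC70 cells per 15 cm dish were treated 48 h with 10 μM peptide or 1% DMSO vehicle. A commercial kit gave membrane, cytoplasmic and nuclear fractions. 25 μg per fraction was run on 12% SDS-PAGE and transferred to PVDF. Blots were probed for FAK and NANOG, with HRP secondary 3 h at room temperature. Rhodamine anti-actin and Lamin A/C served as loading controls.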
# [6] = system: MCF7 luminal breast cancer cells; test: qPCR gene expression; type: cell-based; details: MCF7, 7 days of treatment, n=3
# How it was run: as §1
# MDA-MB-468 = test: Tumorsphere-initiation frequency, extreme limiting-dilution assay; type: cell-based; details: MDA-MB-468, ELDA, compared to aScr-pep
# How it was run: as §2
# [7] = immunofluorescence, 3–4 mice per group
# [8] = MDA-MB-231, 10 μM, 7 day treatment, compared to aScr-pep
# [9] = SPR, 25°C, 1% DMSO/1x PBS-P+, 1:1 Langmuir, range given in words
# Chain of FAK (Q05397 whole entry): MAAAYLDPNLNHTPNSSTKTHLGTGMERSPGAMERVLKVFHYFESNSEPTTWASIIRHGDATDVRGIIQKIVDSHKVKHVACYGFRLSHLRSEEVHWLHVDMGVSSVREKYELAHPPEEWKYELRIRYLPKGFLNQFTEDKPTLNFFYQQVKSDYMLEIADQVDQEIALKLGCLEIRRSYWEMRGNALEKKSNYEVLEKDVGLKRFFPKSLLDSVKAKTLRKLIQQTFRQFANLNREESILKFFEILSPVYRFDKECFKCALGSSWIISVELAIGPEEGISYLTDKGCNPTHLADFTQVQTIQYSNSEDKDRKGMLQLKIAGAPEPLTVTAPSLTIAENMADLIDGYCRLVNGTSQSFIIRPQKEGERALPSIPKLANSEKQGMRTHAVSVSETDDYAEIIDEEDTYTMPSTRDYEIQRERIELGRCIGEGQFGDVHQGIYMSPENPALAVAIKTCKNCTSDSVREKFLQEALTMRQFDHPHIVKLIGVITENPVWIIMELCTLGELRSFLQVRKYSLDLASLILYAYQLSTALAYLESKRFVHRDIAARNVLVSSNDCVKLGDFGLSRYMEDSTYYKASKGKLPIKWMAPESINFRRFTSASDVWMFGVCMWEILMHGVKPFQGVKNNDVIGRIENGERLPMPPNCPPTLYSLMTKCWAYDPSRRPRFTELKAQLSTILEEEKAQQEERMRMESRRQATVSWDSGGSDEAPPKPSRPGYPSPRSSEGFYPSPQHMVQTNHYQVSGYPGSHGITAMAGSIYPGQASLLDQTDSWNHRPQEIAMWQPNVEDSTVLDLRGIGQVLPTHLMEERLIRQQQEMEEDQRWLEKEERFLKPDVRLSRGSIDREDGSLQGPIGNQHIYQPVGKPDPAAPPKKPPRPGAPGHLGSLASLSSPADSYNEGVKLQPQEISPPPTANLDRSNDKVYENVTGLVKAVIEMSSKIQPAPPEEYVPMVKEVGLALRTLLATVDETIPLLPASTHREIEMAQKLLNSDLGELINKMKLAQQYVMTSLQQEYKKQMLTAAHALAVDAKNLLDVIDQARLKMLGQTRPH
substance,measurement,setting,value
RYCSG,binding to FAK by SPR (result in words),FAK,sufficient for binding
same,binding to NANOG by SPR (result in words),NANOG,sufficient for binding
aCx26-pep: peptide containing the Cx26 cytosolic tail sequence tagged with an antennapedia (Antp) leader sequence (RQIKIWFQNRRMKWKKRYCSGKSKKPV-NH2),Oct4 mRNA levels,HCC70 cells [1],significant decrease
same,Sox2 levels,HCC70 cells [1],did not observe a change
same,tumorsphere frequency,MDA-MB-231,significantly decreased
same,cell proliferation (CellTiter-Glo),MDA-MB-231 cells [2],not significantly affected
same,Ki67 staining (proliferation marker),[3]; [7],decreased
same,cleaved caspase 3 staining,[3]; [7],increased
same,vimentin staining (EMT marker),[3]; [7],decreased
same,percent tumor viability (H&E),"[3]; vs vehicle or aScr-pep, 7–8 mice per group",significantly decreased
same,Oct4 mRNA levels,MDA-MB-231 cells [4]; [8],significant decrease
same,Sox2 levels,MDA-MB-231 cells [4]; [8],did not observe a change
same,"expression of NANOG target genes (FABP5, POSTN, NRP2, PIN1, TAGLN)",MDA-MB-231 cells [4],significantly decreased
same,expression of epithelial cell markers cytokeratin 18 and 19 (KRT18 and KRT19),MDA-MB-231 cells [4],significantly increased
same,tumorsphere frequency,MCF7,no significant difference
same,tumorsphere frequency,HCC70,significantly decreased
same,FAK level in the nuclear fraction,HCC70 cells [5],dramatic decreases
same,NANOG level in the nuclear fraction,HCC70 cells [5],dramatic decreases
same,NANOG target gene expression,[6],did not significantly change
same,cytokeratin gene expression,[6],did not significantly change
same,binding to FAK by SPR (result in words),FAK,did not significantly alter
same,binding to NANOG by SPR (result in words),NANOG,did not significantly alter
same,tumorsphere frequency,MDA-MB-468,significantly decreased
"Cx26 cytosolic tail: peptide fragment of the Cx26 cytosolic (C-terminal) tail, 11 amino acids (RYCSGKSKKPV-NH2)","expression of NANOG target genes (FABP5, POSTN, NRP2, PIN1, TAGLN)",MDA-MB-231 cells [4],no significant differences
same,expression of epithelial cell markers cytokeratin 18 and 19 (KRT18 and KRT19),MDA-MB-231 cells [4],no significant differences
same,dissociation constant (KD) with FAK,FAK; [9],micromolar
same,dissociation constant (KD) with NANOG,NANOG; [9],nanomolar
